Data taken from ChEMBL document CHEMBL1143109, “Discovery of novel orally active ureido NPY Y5 receptor antagonists” (Bioorg Med Chem Lett, 2008).
Active and inactive are the calls of the source. No cut-off for these calls is given here.

Experiments:
[1] = Inhibition of chloride channel at 10 uM
How it was run: (§1)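 Counterscreen panel of 60 receptors, enzymes and ion channels; inhibition of binding measured at 10 µM.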

[2] = Bioavailability in po dosed rat; assay type: ADME, organism-based; conditions: in vivo
[3] = Ratio of drug level in brain to plasma in po dosed rat; assay type: ADME, organism-based; conditions: read-out: BPR
[4] = Half life in iv dosed rat; assay type: ADME, organism-based; conditions: in vivo
[5] = Half life in Beagle dog; assay type: ADME, organism-based, Canis lupus familiaris; conditions: in vivo
[6] = Bioavailability in Beagle dog; assay type: ADME, organism-based, Canis lupus familiaris; conditions: in vivo
Rattus norvegicus [7] = experiment: Reduction in food intake in Sprague-Dawley DIO rat at 10 mg/kg/day, po after 28 days relative to control; assay type: functional, organism-based
How it was run: (§2)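 DIO rats weighing 700–800 g at start, n = 12/group, food and water ad libitum. Compound admixed into low fat diet for 28 days; delivered doses (1, 3 or 10 mg/kg/day) calculated from food consumption. Body composition by DEXA scanning, expressed as percent change from day 0 baseline; average plasma levels taken at the 10 mg/kg/day dose.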

Rattus norvegicus [8] = experiment: Reduction in body weight gain in po dosed Sprague-Dawley DIO rat after 28 days relative to control; assay type: functional, organism-based; how it was run: as §2
Rattus norvegicus [9] = experiment: Decrease in adipose mass in po dosed Sprague-Dawley DIO rat after 28 days; assay type: functional, organism-based; how it was run: as §2
[10] = Drug level in plasma of Sprague-Dawley DIO rat at 10 mg/kg/day, po after 28 days; assay type: ADME, organism-based; set-up: route oral; how it was run: as §2
[11] = molecular target: T1, Neuropeptide Y receptor type 5 (Rattus norvegicus) (UniProt Q63634); experiment: Antagonist activity at rat NPY Y5 receptor expressed in HEK293 cells assessed as inhibition of forskolin-stimulated cAMP production; assay type: functional, cell-based
T1 sequence (whole entry): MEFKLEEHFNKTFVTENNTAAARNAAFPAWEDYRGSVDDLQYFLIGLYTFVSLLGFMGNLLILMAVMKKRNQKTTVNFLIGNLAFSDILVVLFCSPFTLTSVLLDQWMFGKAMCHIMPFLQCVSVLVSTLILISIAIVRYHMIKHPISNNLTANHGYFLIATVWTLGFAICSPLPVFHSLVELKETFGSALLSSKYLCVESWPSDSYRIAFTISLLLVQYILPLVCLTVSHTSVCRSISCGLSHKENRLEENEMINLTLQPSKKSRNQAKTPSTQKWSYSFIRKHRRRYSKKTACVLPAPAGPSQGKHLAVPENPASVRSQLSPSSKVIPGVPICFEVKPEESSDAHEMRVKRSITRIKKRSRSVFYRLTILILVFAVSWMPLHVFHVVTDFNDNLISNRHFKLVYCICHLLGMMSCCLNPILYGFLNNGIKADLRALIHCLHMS
How it was run: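 HEK293 cells expressing rat NPY Y5 receptor. Functional antagonism measured as the ability to overcome NPY inhibition of forskolin-stimulated cAMP production; reported as Kb.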

Rattus norvegicus [12] = experiment: Blockade of D-Trp[34]-NPY-induced food intake in po dosed rat; assay type: functional
Rattus norvegicus [13] = species on record: Rattus norvegicus; experiment: Antagonism of galanin-induced food intake in rat; assay type: functional, organism-based
[14] = molecular target: 5-hydroxytryptamine receptor 2A (Homo sapiens) (UniProt P28223); experiment: Inhibition of 5HT2A receptor at 10 uM; how it was run: as §1
[15] = molecular target: 5-hydroxytryptamine receptor 2B (Homo sapiens) (UniProt P41595); experiment: Inhibition of 5HT2B receptor at 10 uM; how it was run: as §1
[16] = molecular target: T2, 5-hydroxytryptamine receptor 2C (Homo sapiens) (UniProt P28335); experiment: Inhibition of 5HT2C receptor at 10 uM; how it was run: as §1
T2 sequence (whole entry): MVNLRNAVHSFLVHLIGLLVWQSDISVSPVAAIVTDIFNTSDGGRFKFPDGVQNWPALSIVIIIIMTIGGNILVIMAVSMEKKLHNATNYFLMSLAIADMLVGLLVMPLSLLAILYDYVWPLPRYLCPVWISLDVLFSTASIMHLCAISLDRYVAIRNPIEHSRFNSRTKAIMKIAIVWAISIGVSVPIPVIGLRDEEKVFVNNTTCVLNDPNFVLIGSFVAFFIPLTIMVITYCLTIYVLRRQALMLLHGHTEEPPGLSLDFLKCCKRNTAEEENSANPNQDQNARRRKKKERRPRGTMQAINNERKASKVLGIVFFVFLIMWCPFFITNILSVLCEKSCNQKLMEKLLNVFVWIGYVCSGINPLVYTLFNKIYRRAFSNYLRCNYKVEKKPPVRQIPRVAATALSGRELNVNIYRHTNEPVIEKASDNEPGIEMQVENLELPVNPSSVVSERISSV

[17] = molecular target: T3, 5-hydroxytryptamine receptor 3A (Homo sapiens) (UniProt P46098); experiment: Inhibition of 5HT3 receptor at 10 uM; how it was run: as §1
T3 sequence (whole entry): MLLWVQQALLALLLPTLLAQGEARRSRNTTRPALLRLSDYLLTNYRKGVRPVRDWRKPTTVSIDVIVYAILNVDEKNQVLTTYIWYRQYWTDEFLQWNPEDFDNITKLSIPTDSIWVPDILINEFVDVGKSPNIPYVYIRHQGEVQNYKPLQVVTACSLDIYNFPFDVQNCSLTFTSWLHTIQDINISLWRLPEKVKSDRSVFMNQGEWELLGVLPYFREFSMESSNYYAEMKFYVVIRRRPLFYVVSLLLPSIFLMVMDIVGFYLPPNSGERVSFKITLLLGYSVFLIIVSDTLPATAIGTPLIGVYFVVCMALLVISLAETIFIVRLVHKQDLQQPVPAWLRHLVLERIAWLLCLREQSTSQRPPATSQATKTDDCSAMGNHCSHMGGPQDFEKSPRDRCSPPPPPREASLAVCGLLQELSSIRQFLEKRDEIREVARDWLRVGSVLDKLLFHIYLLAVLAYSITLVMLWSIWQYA

[18] = molecular target: 5-hydroxytryptamine receptor 5A (Homo sapiens) (UniProt P47898); experiment: Inhibition of 5HT5A receptor at 10 uM; how it was run: as §1
[19] = molecular target: 5-hydroxytryptamine receptor 6 (Homo sapiens) (UniProt P50406); experiment: Inhibition of 5HT6 receptor at 10 uM; how it was run: as §1
[20] = molecular target: 5-hydroxytryptamine receptor 7 (Homo sapiens) (UniProt P34969); experiment: Inhibition of 5HT7 receptor at 10 uM; how it was run: as §1
[21] = molecular target: Sodium-dependent noradrenaline transporter (Homo sapiens) (UniProt P23975); experiment: Inhibition of norepinephrine transporter at 10 uM; how it was run: as §1
[22] = molecular target: Sodium-dependent dopamine transporter (Homo sapiens) (UniProt Q01959); experiment: Inhibition of dopamine transporter at 10 uM; how it was run: as §1
[23] = Inhibition of calcium channel at 10 uM; how it was run: as §1
[24] = Inhibition of sodium channel at 10 uM; how it was run: as §1
GABA transporter = experiment: Inhibition of GABA transporter at 10 uM

5-hydroxytryptamine receptor 6 (Homo sapiens), sequence (P50406 whole entry): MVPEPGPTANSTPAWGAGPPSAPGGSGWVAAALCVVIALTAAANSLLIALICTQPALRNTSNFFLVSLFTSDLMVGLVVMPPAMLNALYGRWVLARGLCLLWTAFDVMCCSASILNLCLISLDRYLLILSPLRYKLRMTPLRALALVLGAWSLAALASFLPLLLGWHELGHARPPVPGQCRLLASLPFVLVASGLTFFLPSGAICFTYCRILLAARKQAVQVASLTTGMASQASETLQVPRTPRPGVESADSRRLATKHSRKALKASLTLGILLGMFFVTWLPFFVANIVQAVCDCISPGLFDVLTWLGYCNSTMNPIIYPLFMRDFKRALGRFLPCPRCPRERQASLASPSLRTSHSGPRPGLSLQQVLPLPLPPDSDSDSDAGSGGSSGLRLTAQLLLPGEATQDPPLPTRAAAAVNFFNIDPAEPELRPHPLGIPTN
Sodium-dependent dopamine transporter (Homo sapiens), sequence (Q01959 whole entry): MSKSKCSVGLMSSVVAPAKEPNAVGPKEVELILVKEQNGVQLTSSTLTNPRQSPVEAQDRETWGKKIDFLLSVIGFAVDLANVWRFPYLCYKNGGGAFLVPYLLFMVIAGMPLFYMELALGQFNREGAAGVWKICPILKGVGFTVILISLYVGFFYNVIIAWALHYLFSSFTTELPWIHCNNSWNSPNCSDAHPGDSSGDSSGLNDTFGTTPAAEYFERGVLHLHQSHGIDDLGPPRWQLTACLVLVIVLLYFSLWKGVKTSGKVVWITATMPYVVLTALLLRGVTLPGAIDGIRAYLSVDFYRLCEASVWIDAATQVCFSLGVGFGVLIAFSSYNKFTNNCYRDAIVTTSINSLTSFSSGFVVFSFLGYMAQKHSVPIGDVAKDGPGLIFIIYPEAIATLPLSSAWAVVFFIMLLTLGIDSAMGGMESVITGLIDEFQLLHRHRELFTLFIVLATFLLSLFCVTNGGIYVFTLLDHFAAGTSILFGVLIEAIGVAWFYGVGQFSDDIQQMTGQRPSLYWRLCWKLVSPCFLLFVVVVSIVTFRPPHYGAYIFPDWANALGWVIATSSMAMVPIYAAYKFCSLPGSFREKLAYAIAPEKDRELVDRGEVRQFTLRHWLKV
5-hydroxytryptamine receptor 5A (Homo sapiens), sequence (P47898 whole entry): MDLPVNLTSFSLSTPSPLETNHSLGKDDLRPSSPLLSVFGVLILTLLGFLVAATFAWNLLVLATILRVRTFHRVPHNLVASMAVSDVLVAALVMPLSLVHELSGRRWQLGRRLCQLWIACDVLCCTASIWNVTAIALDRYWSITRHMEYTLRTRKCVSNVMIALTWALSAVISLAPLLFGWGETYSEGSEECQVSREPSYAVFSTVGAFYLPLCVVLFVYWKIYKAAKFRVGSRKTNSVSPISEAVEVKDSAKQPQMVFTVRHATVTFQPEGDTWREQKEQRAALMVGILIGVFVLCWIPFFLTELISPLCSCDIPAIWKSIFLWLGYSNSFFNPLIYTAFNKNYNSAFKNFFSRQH
5-hydroxytryptamine receptor 2A (Homo sapiens), sequence (P28223 whole entry): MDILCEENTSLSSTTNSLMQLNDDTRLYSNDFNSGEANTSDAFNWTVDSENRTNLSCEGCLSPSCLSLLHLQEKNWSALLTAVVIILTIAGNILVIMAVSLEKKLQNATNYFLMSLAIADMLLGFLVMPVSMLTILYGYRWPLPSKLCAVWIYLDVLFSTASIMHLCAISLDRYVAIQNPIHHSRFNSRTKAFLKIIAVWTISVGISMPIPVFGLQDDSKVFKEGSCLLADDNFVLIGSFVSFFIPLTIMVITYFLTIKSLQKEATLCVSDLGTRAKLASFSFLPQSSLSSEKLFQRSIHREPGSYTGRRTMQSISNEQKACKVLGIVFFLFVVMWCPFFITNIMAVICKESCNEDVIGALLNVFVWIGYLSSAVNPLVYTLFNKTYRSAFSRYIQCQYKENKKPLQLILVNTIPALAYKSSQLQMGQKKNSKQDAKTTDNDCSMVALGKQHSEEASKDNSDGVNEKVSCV
5-hydroxytryptamine receptor 2B (Homo sapiens), sequence (P41595 whole entry): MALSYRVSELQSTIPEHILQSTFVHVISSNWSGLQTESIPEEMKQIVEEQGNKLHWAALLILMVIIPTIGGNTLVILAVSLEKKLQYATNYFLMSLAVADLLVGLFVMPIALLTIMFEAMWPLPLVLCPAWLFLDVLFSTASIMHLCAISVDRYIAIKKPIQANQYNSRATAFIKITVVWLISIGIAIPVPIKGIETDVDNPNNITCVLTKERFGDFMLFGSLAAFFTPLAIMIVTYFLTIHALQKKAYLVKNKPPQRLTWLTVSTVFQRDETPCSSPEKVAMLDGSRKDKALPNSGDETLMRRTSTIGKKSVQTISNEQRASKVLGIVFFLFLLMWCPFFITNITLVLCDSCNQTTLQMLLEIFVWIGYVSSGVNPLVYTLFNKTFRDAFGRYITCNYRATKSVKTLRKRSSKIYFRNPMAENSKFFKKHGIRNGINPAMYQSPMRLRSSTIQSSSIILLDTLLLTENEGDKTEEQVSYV
Sodium-dependent noradrenaline transporter (Homo sapiens), sequence (P23975 whole entry): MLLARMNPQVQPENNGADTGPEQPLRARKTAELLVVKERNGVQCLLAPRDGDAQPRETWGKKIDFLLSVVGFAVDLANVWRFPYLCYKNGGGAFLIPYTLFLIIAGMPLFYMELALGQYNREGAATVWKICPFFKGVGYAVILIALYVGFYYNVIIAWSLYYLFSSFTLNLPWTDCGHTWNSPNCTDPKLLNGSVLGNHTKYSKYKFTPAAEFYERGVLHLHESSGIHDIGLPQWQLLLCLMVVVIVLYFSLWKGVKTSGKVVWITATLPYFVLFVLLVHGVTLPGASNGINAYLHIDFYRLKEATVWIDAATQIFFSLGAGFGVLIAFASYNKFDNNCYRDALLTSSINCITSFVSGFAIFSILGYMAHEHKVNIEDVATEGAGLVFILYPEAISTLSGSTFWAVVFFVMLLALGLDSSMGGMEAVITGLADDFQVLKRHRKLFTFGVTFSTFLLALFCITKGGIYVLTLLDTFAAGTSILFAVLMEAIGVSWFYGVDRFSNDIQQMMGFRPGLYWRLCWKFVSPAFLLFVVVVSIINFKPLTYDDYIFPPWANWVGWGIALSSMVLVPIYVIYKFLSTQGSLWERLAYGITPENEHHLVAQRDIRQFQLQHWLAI
5-hydroxytryptamine receptor 7 (Homo sapiens), sequence (P34969 whole entry): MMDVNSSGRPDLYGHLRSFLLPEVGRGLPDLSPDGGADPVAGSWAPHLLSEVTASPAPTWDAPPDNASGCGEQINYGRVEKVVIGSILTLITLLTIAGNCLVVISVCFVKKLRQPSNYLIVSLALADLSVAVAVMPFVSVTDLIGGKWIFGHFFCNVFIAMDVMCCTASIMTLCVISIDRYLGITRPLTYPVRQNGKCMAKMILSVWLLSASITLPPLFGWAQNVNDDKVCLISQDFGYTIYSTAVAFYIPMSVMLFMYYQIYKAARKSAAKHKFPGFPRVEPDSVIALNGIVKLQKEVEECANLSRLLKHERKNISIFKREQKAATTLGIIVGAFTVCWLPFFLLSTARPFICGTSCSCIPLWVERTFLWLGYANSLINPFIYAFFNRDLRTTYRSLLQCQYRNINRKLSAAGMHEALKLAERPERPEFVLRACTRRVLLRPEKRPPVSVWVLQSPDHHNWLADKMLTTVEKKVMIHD

inhibition [1]: < 25%
bioavailability [2]: 100%
Kp [3]: 0.3
half-life [4]: 1.4 h
half-life [5]: 24 h
bioavailability [6]: 94%
concentration at 672 h [10]: 13 µM
Kb [11]: 2.7 nM
inhibition [14]: < 10%
inhibition [15]: < 10%
inhibition [16]: < 10%
inhibition [17]: < 10%
inhibition [18]: < 10%
inhibition [19]: < 10%
inhibition [20]: < 10%
inhibition [21]: < 10%
inhibition [22]: < 10%
inhibition [23]: < 25%
inhibition [24]: < 25%
inhibition (GABA transporter): < 10%
Structure (SMILES): CC(=O)N1CCC(N(C)C(=O)N[C@H]2CC[C@H](c3cc(F)cc(F)c3)CC2)CC1
Activity (Rattus norvegicus [7]): Dose-dependent effect
Activity (Rattus norvegicus [8]): Dose-dependent effect
Activity (Rattus norvegicus [9]): Dose-dependent effect
ED50 (Rattus norvegicus [12]): 2.3 mg/kg
Activity (Rattus norvegicus [13]): inactive
